In the library only some 2.3% were active in any assay of this set; here they are far more common.
N-glyco inh: N-linked glycosylation inhibition; 360,000 compounds, 0.23% hits; AID 588692; D54 ERlucT glycosylation luciferase reporter, 24 h; percent of 100 nM tunicamycin response; reporter increase, % at 12.5 µM;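 active = mean luciferase reporter signal, scaled so untreated is 0 and the glycosylation-blocking control 100, at or above a set limit in every replicate; inconclusive = mean reaches the limit but not every replicate does; inactive = mean below the limit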;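 note: luciferase carries N-glycosylation sites so blocking glycosylation raises the light; 0% = median of neutral control wells and 100% = median of 100 nM tunicamycin wells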
Rtt109 HAT inh: C. albicans Rtt109 histone acetyltransferase inhibition; 330,000 compounds, 0.16% hits; Q5AAJ8; AID 540336; purified Rtt109/Vps75, ThioGlo CoA-SH fluorescence, 4 h; inhibition, % at 34.9 µM;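 active = inhibition of at least 50% in every replicate; inconclusive = best replicate reaches 50% inhibition but some replicates fall short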
Target sequence (Q5AAJ8 whole entry, looked up): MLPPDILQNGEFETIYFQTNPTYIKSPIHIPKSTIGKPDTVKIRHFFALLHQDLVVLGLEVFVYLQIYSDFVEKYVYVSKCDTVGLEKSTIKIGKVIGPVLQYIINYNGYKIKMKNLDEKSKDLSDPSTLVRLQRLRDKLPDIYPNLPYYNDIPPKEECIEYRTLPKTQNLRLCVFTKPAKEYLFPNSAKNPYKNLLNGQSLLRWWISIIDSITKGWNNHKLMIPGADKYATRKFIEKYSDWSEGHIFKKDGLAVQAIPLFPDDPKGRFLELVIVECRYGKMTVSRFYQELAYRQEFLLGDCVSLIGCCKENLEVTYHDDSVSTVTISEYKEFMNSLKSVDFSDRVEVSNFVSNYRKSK
Env fusion inh: HIV envelope-mediated fusion inhibition | 360,000 compounds, 1.1% hits | HeLa-JRFL Env/CEM21 cell fusion, luciferase | inhibition, % at 12.3 µM;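 active = mean replicate inhibition score of at least 50 and every replicate individually at or above 50; inconclusive = only one of the two criteria met; inactive = mean below 50 and not all replicates reaching 50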;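 note: 0% = plate neutral controls and 100% = maraviroc near 300 nM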
Arr AP2 block: human beta-arrestin and AP2 interaction inhibition. FITC-arrestin peptide / GST-AP2 beads, flow cytometry; AP2 beta2 appendage carries R879A mutation. inhibition, % at 10 µM. 340,000 compounds, 0.31% hits;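 active = inhibition above a set limit, near 3 SD of compounds lacking own fluorescence, cut at about 54% in these data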;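 note: plate controls were DMSO wells for no effect and 5 µM unlabelled arrestin peptide for full effect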
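system = GST-tagged AP2 beta2-adaptin appendage (R879A) on 4 µm glutathione beads | reagent = FITC-labelled arrestin peptide probe, 50 nM final | schedule = compound with beads 12 min RT, then probe 1 h RT | signal = HyperCyt-sampled flow cytometry, FL1 channel, ex 488/em 535 nm | read-out = percent response from loss of bead-bound FITC fluorescence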
PfHsp90 set2: inhibits growth of yeast expressing Plasmodium falciparum Hsp90. S. cerevisiae expressing PfHsp90, BacTiter-Glo ATP, 48 h; yeast lacking PDR1 and PDR3 efflux regulators. 310,000 compounds, 0.32% hits. inhibition, % at 9.4 µM. AID 504621;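 active = every replicate shows inhibition above about 80%, whatever the replicate mean, limit read from the data; inconclusive = mean inhibition reaches the set limit but some replicate falls short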;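 note: 0% = DMSO neutral controls and 100% = 20 µM radicicol positive controls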
PAX8 reporter: lowers PAX8-driven luciferase in RMG-I cells. RMG-I TPO-luciferase reporter, SteadyGlo, 24 h. AID 652154. 360,000 compounds, 1.2% hits. inhibition, % at 12.6 µM;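 active = mean replicate inhibition at least 60% with every replicate also reaching 60%; inconclusive = only one of the two criteria is met; inactive = mean below 60% and not all replicates reaching 60%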;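 note: luciferase light reporting Pax8 driven TPO promoter activity; plate controls were median of neutral control wells for no effect and mitoxantrone controls for full effect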
An asterisk follows results filed as active; ? = inconclusive; nt = no result shown; ! = a repeat was not active; [ ] = another dose, or the depositor's remark.

SMILES | N-glyco inh | Rtt109 HAT inh | Env fusion inh | Arr AP2 block | PfHsp90 set2 | PAX8 reporter
COc1ccc(-c2cc(=O)n(-c3nc4ccccc4[nH]3)[nH]2)cc1 | ? | 1 | 66* | 9 | -23 | nt
CC[C@H](C)C(=O)O[C@H]1CCC=C2C=C[C@H](C)[C@H](CC[C@@H]3C[C@@H](O)CC(=O)O3)[C@H]21 | 54* | 8 | ? | -3 | -15 | 31
COC(=O)C1=C(C(=O)OC)[C@]2([C@H]3CC=CCN[C@@H](Cc4ccccc4)C(=O)N3Cc3ccccc3)C=C[C@H]1O2 | -10 | 7 | 58* | 2 | 13 | 47
COc1ccc(CNC(=O)Cc2nn(C)c(=O)c3ccccc23)cc1 | -3 | -3 | nt | 31 | 19 | nt
COc1ccccc1-c1ccc(C2[C@H]3CNC[C@@H]2N3S(=O)(=O)c2ccccc2OC)cc1 (some centres undefined) | nt | nt | nt | nt | nt | -14
O=C(CCN1CCCCC1)NCC[C@@H]1CC[C@@H](NC(=O)C2CCC2)[C@H](CO)O1 | nt | nt | -31[16.7 µM] | nt | nt | -19
O=C(NC1CC(=O)N(c2ccccc2)C1)C(=O)c1c[nH]c2ccccc12 (centres undefined) | 0 | 17 | 62* | -1 | nt | 22
COc1ccc(S(=O)(=O)Nc2ccc3c(c2)C(=O)N([C@H](C)CO)C[C@@H](C)[C@H](CN(C)C(=O)Cc2ccccc2)OCCCC[C@@H](C)O3)cc1 | nt | nt | -11[16.7 µM] | nt | nt | 7
COCC(=O)Nc1ccc2c(c1)C(=O)N(C)[C@H]1CC[C@H](CC(=O)NC3CCCC3)O[C@H]1CO2 | nt | nt | 57*[16.7 µM] | nt | nt | 1
CN(C)c1ccc(C=c2c3cc(O)ccc3n3c2cc(-c2ccccc2)[n+]3C)cc1 | 19 | -19 | 64* | 19 | -6 | 73*
COc1cccc(S(=O)(=O)N[C@H]2CC[C@H](CC(=O)NCc3ccncc3)O[C@@H]2CO)c1 | nt | nt | 66*[16.7 µM] | nt | nt | -8
COc1ccc(-c2cc([N+](=O)[O-])ccc2OCC(=O)N(C)CC(=O)Nc2ccc(C)cc2)cc1 | 2 | -5 | 104* | 1 | -14 | 47
Cc1ccc(NC(=S)NNc2ccc([N+](=O)[O-])cc2S(=O)(=O)Nc2ccccc2C(=O)O)cc1C | 4 | -4 | -1 | 38 | -16 | -23
COc1ccc(NC(=O)Nc2ccc3c(c2)C(=O)N([C@H](C)CO)C[C@@H](C)[C@H](CN(C)Cc2ccc(C(F)(F)F)cc2)O3)cc1 | nt | nt | 11[16.7 µM] | nt | nt | 12
O=C(/C=C/c1cn(CC(O)CN2CCCCC2)c2ccccc12)c1ccccc1 (centres undefined) | 4 | 53* | 0 | -1 | 3 | 13
C[C@H]1CCCCO[C@H](CN(C)Cc2ccc(C(F)(F)F)cc2)[C@@H](C)CN([C@@H](C)CO)C(=O)c2cc(NC(=O)Nc3ccc(C(F)(F)F)cc3)ccc2O1 | nt | nt | 37[16.7 µM] | nt | nt | -4
Nc1c(C(=O)Nc2ccc3c(c2)OCCO3)nnn1Cc1ccccc1Cl | -5 | 13 | -75 | -2 | 83* | -219
COc1ccc(NC(=O)Nc2ccc3c(c2)CC(=O)N([C@@H](C)CO)C[C@H](C)[C@@H](CN(C)Cc2ccc(-c4ccccc4)cc2)O3)cc1 | nt | nt | 3[16.7 µM] | nt | nt | -12
O=C(C[C@H]1CC[C@@H](NC(=O)C2CCOCC2)[C@@H](CO)O1)NCc1ccncc1 | nt | nt | nt | nt | nt | -15
O=C(Nc1ccc(F)cc1)N[C@H]1CC[C@@H](CCNS(=O)(=O)c2cccc(Cl)c2)O[C@@H]1CO | nt | nt | -12[16.7 µM] | nt | nt | 15
Cc1nn(-c2ccccc2)c(Cl)c1CN(C(=O)CCl)c1ccc(Cl)cc1 | 17 | -4 | -15 | -4 | -21 | 100*
C[C@H](CO)N1C[C@H](C)[C@H](CN(C)S(=O)(=O)c2ccc(F)cc2)Oc2ncc(C#Cc3ccc(F)cc3)cc2C1=O | nt | nt | 10[16.7 µM] | nt | nt | nt
Cc1c(-n2cc(C(=O)O)c(=O)c3cc(F)c(N4CCCC(O)C4)c(F)c32)c(=O)n(-c2ccccc2)n1C (centres undefined) | -1 | -6 | 29 | -4 | 10 | 9
CC[C@@]12C(=O)N(c3ccc(C)cc3)C(=O)N1[C@H](c1ccc(OC)cc1)[C@@H]1C(=O)N(C(C)(C)C)C(=O)[C@@H]12 | -2 | 6 | 80* | -8 | -2 | -5
O=C(NCc1ccccc1F)c1ccc2c(c1)OCO2 | -1 | -2 | -39 | 35 | -12 | nt
SMILES | N-glyco inh | Rtt109 HAT inh | Env fusion inh | Arr AP2 block | PfHsp90 set2 | PAX8 reporter
CCCC(=O)NC(c1cccs1)c1cc(Cl)c2cccnc2c1O (centres undefined) | 0 | -13 | 74* | 6 | 120* | 50
COc1ccc(N2CCn3c2nc2c3c(=O)n(CCCc3ccccc3)c(=O)n2C)c(OC)c1 | -6 | 5 | 73* | 38 | -11 | 33
CNC[C@H]1Oc2ccc(NC(=O)NC(C)C)cc2CC(=O)N([C@@H](C)CO)C[C@@H]1C | nt | nt | nt | nt | nt | 91*
C[C@@H]1CN([C@@H](C)CO)C(=O)c2ccccc2-c2ccccc2CO[C@H]1CN(C)Cc1ccccc1C(F)(F)F | nt | nt | nt | nt | nt | 79*
C[C@@H]1CN([C@@H](C)CO)C(=O)Cc2cc(NC(=O)Cc3cn(C)c4ccccc34)ccc2O[C@@H]1CN(C)CC1CC1 | nt | nt | -6[16.7 µM] | nt | nt | nt
O=C(O)C[C@H]1C[C@@H]2c3cc(NC(=O)Nc4ccccc4F)ccc3O[C@@H]2[C@@H](CO)O1 | nt | nt | 7[16.7 µM] | nt | nt | -10
CCCCCCC(=O)N(O)C1CC(=O)N(c2ccc(Cl)cc2)C1=O (centres undefined) | 61* | -4 | 7 | -2 | 110* | 0
Oc1ccc(N=Nc2ccccc2C(F)(F)F)c2cccnc12 | -13 | 1 | -10 | 35 | -25 | 92*
Cn1c(SCC(=O)N2CCN(c3cccc(Cl)c3)CC2)nnc1-c1ccncc1 | -1 | -5 | 98* | 7 | -8 | 11
C[C@H](CO)N1C[C@H](C)[C@H](CN(C)S(=O)(=O)c2ccc(F)cc2)Oc2ncc(/C=C/c3ccccc3)cc2C1=O | nt | nt | 50*![16.7 µM] | nt | nt | -25
Cc1cccc(C(P(=O)(c2ccccc2)c2ccccc2)P(=O)(c2ccccc2)c2ccccc2)n1 | 0 | 0 | 64* | -1 | -19 | -15
O=C1C=C(Nc2ccccc2O)c2ccccc2C1=O | -18 | 10 | nt | -9 | -1 | nt
C[C@@H]1CN([C@@H](C)CO)C(=O)c2cc(C#Cc3cccc(F)c3)cnc2O[C@@H]1CN(C)C(=O)C1CCOCC1 | nt | nt | -3[16.7 µM] | nt | nt | nt
O=C(c1ccc2c(c1)OCO2)N(Cc1ccco1)C1(C(=O)NC2CCCCC2)CCCCC1 | -3 | 14 | 88* | 16 | nt | -1
CO[C@@H]1CN(C)C(=O)c2cc(NC(=O)Cc3ccccc3)ccc2OC[C@H](C)N(C(=O)c2ccccc2F)C[C@@H]1C | nt | nt | nt | nt | nt | 17
O=C(c1ccco1)N1CCCC(N2CCN(c3ccccc3F)CC2)C1 (centres undefined) | 1 | -6 | -14 | -16 | 10 | -2

Screening results deposited in PubChem BioAssay by several laboratories.
